This note sets out measurements from ChEMBL document CHEMBL1122132, “Synthesis, 470-MHz 1H NMR spectra, and activity of delactonized derivatives of the anticancer drug etoposide” (1982).

Type in all cases: functional
The subject of assay [1] is L1210. Description: In vitro cytotoxic activity tested in mouse leukemia L1210 cells at a dose of 50.0 ug/mL. The conditions noted are these: read-out: Survival. The method in brief:
(§1)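 Continuous mouse L1210 leukemia cell line exposed to 0.5, 5.0 or 50.0 μg/mL in a soft agar clonogenic assay. Colony survival is expressed as % of untreated control, with control set at 100.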

For assay [2], the system named is Mus musculus. Description: Percent increase in life span of mouse leukemia L1210 system at a dose of 45 mg/kg.
Assay [3] concerns L1210. Description: In vitro cytotoxic activity tested in mouse leukemia L1210 cells at a dose of 0.5 ug/mL. The conditions noted are these: read-out: Survival. The method in brief:
as §1

Assay [4] has as its system Mus musculus. Description: Percent increase in life span of mouse leukemia L1210 system at a dose of 60 mg/kg.
Assay [5] relates to Mus musculus. Briefly: Percent increase in life span of mouse leukemia L1210 system at a dose of 30 mg/kg.
Assay [6] relates to L1210. Briefly: In vitro cytotoxic activity tested in mouse leukemia L1210 cells at a dose of 5.0 ug/mL. The conditions noted are these: read-out: Survival. The method in brief: as §1

For the molecule `COc1cc([C@@H]2c3cc4c(cc3[C@@H](O[C@@H]3O[C@@H]5CO[C@@H](C)O[C@H]5[C@H](O)[C@H]3O)[C@H]3COC[C@H]23)OCO4)cc(OC)c1O`, in the assay with L1210 [1], the viability at 50 µg/mL was 0%. Further, the ILS at 45 mg/kg in the assay with Mus musculus [2] was determined as 25%. Further, the viability at 0.5 µg/mL in the assay with L1210 [3] is 165%. Besides, the ILS at 60 mg/kg in the assay on Mus musculus [4] was found to be 30%. In the assay on Mus musculus [5], this molecule had an ILS at 30 mg/kg of 10%. The viability at 5 µg/mL in the assay with L1210 [6] turned out to be 0%.

Consider `COc1cc([C@@H]2c3cc4c(cc3[C@@H](O[C@@H]3O[C@@H]5CO[C@@H](C)O[C@H]5[C@H](O)[C@H]3O)[C@H]3COC(=O)[C@H]23)OCO4)cc(OC)c1O` [ETOPOSIDE], for which the viability at 50 µg/mL in the assay on L1210 [1] came to 0%. In addition, in the assay with L1210 [3], the viability at 0.5 µg/mL is 0%. This molecule also displayed an ILS at 60 mg/kg in the assay with Mus musculus [4] of 103%. Also, in the assay on Mus musculus [5], the ILS at 30 mg/kg was 110%. Also, the viability at 5 µg/mL in the assay on L1210 [6] amounted to 1%.

In the case of `COc1cc([C@@H]2c3cc4c(cc3[C@@H](O[C@@H]3O[C@@H]5CO[C@@H](C)O[C@H]5[C@H](O)[C@H]3O)[C@@H](CO)[C@@H]2CO)OCO4)cc(OC)c1O`, in the assay with L1210 [1], the viability at 50 µg/mL turned out to be 43%. Besides, the ILS at 45 mg/kg in the assay with Mus musculus [2] stood at 0%. Moreover, the ILS at 60 mg/kg in the assay with Mus musculus [4] is 5%. Moreover, in the assay on Mus musculus [5], the ILS at 30 mg/kg was 0%. The viability at 5 µg/mL with L1210 [6] came to 221%.
